Results as given in ChEMBL document CHEMBL4330069, “Boosting the efficacy of anti-MRSA β-lactam antibiotics via an easily accessible, non-cytotoxic and orally bioavailable FtsZ inhibitor” (Eur J Med Chem, 2019).
≈ marks a conversion by molar mass, not a printed value.

Experiments:
Staphylococcus aureus [1] = assay: Synergistic antibacterial activity against multidrug-resistant Staphylococcus aureus isolate 2895 in presence of methicillin by broth microdilution assay; format: functional
Method in brief: (§1)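 CLSI broth microdilution on clinical MRSA isolates. MICs were measured for the β-lactam alone, the test agent alone and the two combined. Compounds were dissolved in DMSO, and growth inhibition was scored by eye. FIC index is the sum, over both agents, of MIC in combination divided by MIC alone. An FIC index ≤0.5 was taken as synergy.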

Staphylococcus aureus [2] = assay: Synergistic antibacterial activity against multidrug-resistant Staphylococcus aureus isolate 2895 in presence of meropenem by broth microdilution assay; format: functional; method in brief: as §1
Staphylococcus aureus [3] = assay: Antibacterial activity against Staphylococcus aureus ATCC 29213 after 20 hrs; format: functional; details: ATCC 29213, 20 h
Method in brief: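 Broth microdilution MIC per CLSI guidelines, compounds dissolved in DMSO. Resistant mutants were selected by serial passage of ATCC 29213 in LB at 37 °C with shaking at 250 rpm. Each 20 h culture started at half the MIC, and the concentration was doubled at each transfer. Growth inhibition was read by eye, in duplicate.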

Staphylococcus aureus [4] = assay: Synergistic antibacterial activity against multidrug-resistant Staphylococcus aureus isolate 2490 in presence of methicillin by broth microdilution assay; format: functional
Method in brief: (§2)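 Clinical MRSA isolate panel; compound and β-lactam tested alone and in combination by CLSI broth microdilution, compounds dissolved in DMSO, growth inhibition scored by eye, run in duplicate. FIC index = FIC(compound) + FIC(drug), each the MIC in combination divided by the MIC alone; an index ≤ 0.5 was called synergy.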

Staphylococcus aureus [5] = assay: Synergistic antibacterial activity against multidrug-resistant Staphylococcus aureus isolate 1344 assessed as fractional Inhibitory concentration index in presence of meropenem by broth microdilution assay; format: functional
Method in brief: (§3)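 CLSI broth microdilution run on clinical MRSA isolates with each β-lactam alone, the test agent alone, and the two combined; agents dissolved in DMSO. Growth inhibition was read by eye. FIC index = FIC(compound) + FIC(β-lactam), where each FIC is the MIC in combination divided by the MIC alone. An index ≤0.5 was taken as synergy.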

Staphylococcus aureus [6] = assay: Synergistic antibacterial activity against multidrug-resistant Staphylococcus aureus isolate 774 in presence of cloxacillin by broth microdilution assay; format: functional
Staphylococcus aureus [7] = assay: Synergistic antibacterial activity against multidrug-resistant Staphylococcus aureus isolate 1344 in presence of cefuroxime by broth microdilution assay; format: functional; method in brief: as §2
Staphylococcus aureus [8] = assay: Synergistic antibacterial activity against multidrug-resistant Staphylococcus aureus isolate 200 in presence of cloxacillin by broth microdilution assay; format: functional; method in brief: as §2
Staphylococcus aureus [9] = assay: Synergistic antibacterial activity against multidrug-resistant Staphylococcus aureus isolate 2895 assessed as fractional Inhibitory concentration index in presence of cefuroxime by broth microdilution assay; format: functional
Staphylococcus aureus [10] = assay: Synergistic antibacterial activity against multidrug-resistant Staphylococcus aureus isolate 256 assessed as fractional Inhibitory concentration index in presence of amoxicillin by broth microdilution assay; format: functional
Staphylococcus aureus [11] = assay: Synergistic antibacterial activity against multidrug-resistant Staphylococcus aureus isolate 3580 in presence of amoxicillin by broth microdilution assay; format: functional
Staphylococcus aureus [12] = assay: Synergistic antibacterial activity against multidrug-resistant Staphylococcus aureus isolate 1344 assessed as fractional Inhibitory concentration index in presence of methicillin by broth microdilution assay; format: functional; method in brief: as §3
Staphylococcus aureus [13] = assay: Synergistic antibacterial activity against multidrug-resistant Staphylococcus aureus isolate 2919 assessed as fractional Inhibitory concentration index in presence of amoxicillin by broth microdilution assay; format: functional
Staphylococcus aureus [14] = assay: Synergistic antibacterial activity against multidrug-resistant Staphylococcus aureus isolate 2901 assessed as fractional Inhibitory concentration index in presence of amoxicillin by broth microdilution assay; format: functional
Staphylococcus aureus [15] = assay: Synergistic antibacterial activity against multidrug-resistant Staphylococcus aureus isolate 3411 assessed as fractional Inhibitory concentration index in presence of cloxacillin by broth microdilution assay; format: functional
Staphylococcus aureus [16] = assay: Synergistic antibacterial activity against multidrug-resistant Staphylococcus aureus isolate 1749 assessed as fractional Inhibitory concentration index in presence of cefuroxime by broth microdilution assay; format: functional; method in brief: as §3
Staphylococcus aureus [17] = assay: Synergistic antibacterial activity against multidrug-resistant Staphylococcus aureus isolate 256 in presence of meropenem by broth microdilution assay; format: functional; method in brief: as §1
Staphylococcus aureus [18] = assay: Synergistic antibacterial activity against multidrug-resistant Staphylococcus aureus isolate 2728 in presence of meropenem by broth microdilution assay; format: functional; method in brief: as §1
Staphylococcus aureus [19] = assay: Synergistic antibacterial activity against multidrug-resistant Staphylococcus aureus isolate 774 assessed as fractional Inhibitory concentration index in presence of meropenem by broth microdilution assay; format: functional
Staphylococcus aureus [20] = assay: Antibacterial activity against multidrug-resistant Staphylococcus aureus isolate 2973 by broth microdilution assay; format: functional
Method in brief: (§4)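 Broth microdilution MIC per CLSI guidelines against clinical MRSA isolates, for β-lactams and test compound alone and in combination. Compounds were dissolved in DMSO. Growth was read by eye, in duplicate. FIC index = FIC(compound) + FIC(drug); synergy defined as FIC index ≤0.5.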

[21] = Selective index, ratio of IC50 for mouse L929 cells to MIC for Staphylococcus aureus ATCC 29213
Method in brief: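 Selectivity index calculated as L929 IC50 (μM) divided by S. aureus MIC (μM).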

Staphylococcus aureus [22] = assay: Synergistic antibacterial activity against multidrug-resistant Staphylococcus aureus isolate 3580 in presence of cloxacillin by broth microdilution assay; format: functional
Staphylococcus aureus [23] = assay: Synergistic antibacterial activity against multidrug-resistant Staphylococcus aureus isolate 3267 assessed as fractional Inhibitory concentration index in presence of cefuroxime by broth microdilution assay; format: functional
Staphylococcus aureus [24] = assay: Antibacterial activity against multidrug-resistant Staphylococcus aureus isolate 3267 by broth microdilution assay; format: functional; method in brief: as §4
Escherichia coli = assay: Antibacterial activity against Escherichia coli ATCC 25922 by broth microdilution assay; format: functional
Method in brief: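 Broth microdilution per CLSI guidelines; compounds dissolved in DMSO; single agents tested; growth inhibition read by eye; run in duplicate (table footnote states at least triplicates).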

Staphylococcus aureus [25] = assay: Synergistic antibacterial activity against multidrug-resistant Staphylococcus aureus isolate 1344 in presence of amoxicillin by broth microdilution assay; format: functional; method in brief: as §2
Staphylococcus aureus [26] = assay: Synergistic antibacterial activity against multidrug-resistant Staphylococcus aureus isolate 1344 in presence of meropenem by broth microdilution assay; format: functional; method in brief: as §2
Staphylococcus aureus [27] = assay: Synergistic antibacterial activity against multidrug-resistant Staphylococcus aureus isolate 3332 in presence of cefuroxime by broth microdilution assay; format: functional; method in brief: as §1
Staphylococcus aureus [28] = assay: Synergistic antibacterial activity against multidrug-resistant Staphylococcus aureus isolate 2901 in presence of cloxacillin by broth microdilution assay; format: functional; method in brief: as §1
Staphylococcus aureus [29] = assay: Synergistic antibacterial activity against multidrug-resistant Staphylococcus aureus isolate 1136 in presence of meropenem by broth microdilution assay; format: functional; method in brief: as §2
Staphylococcus aureus [30] = assay: Synergistic antibacterial activity against multidrug-resistant Staphylococcus aureus isolate 1344 assessed as fractional Inhibitory concentration index in presence of cefuroxime by broth microdilution assay; format: functional; method in brief: as §3
Staphylococcus aureus [31] = assay: Synergistic antibacterial activity against multidrug-resistant Staphylococcus aureus isolate 2901 assessed as fractional Inhibitory concentration index in presence of meropenem by broth microdilution assay; format: functional
Staphylococcus aureus [32] = assay: Synergistic antibacterial activity against multidrug-resistant Staphylococcus aureus isolate 231 in presence of cloxacillin by broth microdilution assay; format: functional; method in brief: as §2
Staphylococcus aureus [33] = assay: Synergistic antibacterial activity against multidrug-resistant Staphylococcus aureus isolate 3267 assessed as fractional Inhibitory concentration index in presence of amoxicillin by broth microdilution assay; format: functional
Staphylococcus aureus [34] = assay: Synergistic antibacterial activity against multidrug-resistant Staphylococcus aureus isolate 2919 assessed as fractional Inhibitory concentration index in presence of cefuroxime by broth microdilution assay; format: functional

## CCCCCCCCCNc1ccc(F)c(C(N)=O)c1F
Staphylococcus aureus [1]
  MIC: 4 µg/mL
Staphylococcus aureus [2]
  MIC: 2 µg/mL
Staphylococcus aureus [3]
  MIC: 1 µg/mL (≈ 3.35 µM)
Staphylococcus aureus [4]
  MIC: 4 µg/mL
Staphylococcus aureus [5]
  fractional inhibitory concentration index (FICI): 2
Staphylococcus aureus [6]
  MIC: 1 µg/mL
Staphylococcus aureus [7]
  MIC: 4 µg/mL
Staphylococcus aureus [8]
  MIC: 1 µg/mL
Staphylococcus aureus [9]
  fractional inhibitory concentration index (FICI): 0.3
Staphylococcus aureus [10]
  fractional inhibitory concentration index (FICI): 0.1
Staphylococcus aureus [11]
  MIC: 8 µg/mL
Staphylococcus aureus [12]
  fractional inhibitory concentration index (FICI): 0.3
Staphylococcus aureus [13]
  fractional inhibitory concentration index (FICI): 0.5
Staphylococcus aureus [14]
  fractional inhibitory concentration index (FICI): 0.1
Staphylococcus aureus [15]
  fractional inhibitory concentration index (FICI): 0.5
Staphylococcus aureus [16]
  fractional inhibitory concentration index (FICI): 1.1
Staphylococcus aureus [17]
  MIC: 8 µg/mL
Staphylococcus aureus [18]
  MIC: 4 µg/mL
Staphylococcus aureus [19]
  fractional inhibitory concentration index (FICI): 0.1
Staphylococcus aureus [20]
  MIC: 128 µg/mL (≈ 429 µM)
[21]
  Selectivity Index: >32
Staphylococcus aureus [22]
  MIC: 1 µg/mL
Staphylococcus aureus [23]
  fractional inhibitory concentration index (FICI): 0
Staphylococcus aureus [24]
  MIC: 1020 µg/mL (≈ 3430 µM)
Escherichia coli
  MIC: > 64 µg/mL
Staphylococcus aureus [25]
  MIC: 16 µg/mL
Staphylococcus aureus [26]
  MIC: 16 µg/mL
Staphylococcus aureus [27]
  MIC: 2 µg/mL
Staphylococcus aureus [28]
  MIC: 0.5 µg/mL
Staphylococcus aureus [29]
  MIC: 8 µg/mL
Staphylococcus aureus [30]
  fractional inhibitory concentration index (FICI): 0.3
Staphylococcus aureus [31]
  fractional inhibitory concentration index (FICI): 4
Staphylococcus aureus [32]
  MIC: 2 µg/mL
Staphylococcus aureus [33]
  fractional inhibitory concentration index (FICI): 0.3
Staphylococcus aureus [34]
  fractional inhibitory concentration index (FICI): 0.3
